Test results: article PMC10905627 (Oncogene, 2018)
Like-named read-outs stand apart in the source and are kept apart here. Peptide text beside a SMILES is read from it. * marks the point of attachment. Cbz = O=C(OCc1ccccc1)*; CH2F = FC*

Legend:
[1] = cited from earlier work
[2] = target: T1, BMPR2 (Homo sapiens, UniProt Q13873); settings: read-out: IC50 BMPR2; previously reported; cited from earlier work
T1 sequence (Q13873 27-1038): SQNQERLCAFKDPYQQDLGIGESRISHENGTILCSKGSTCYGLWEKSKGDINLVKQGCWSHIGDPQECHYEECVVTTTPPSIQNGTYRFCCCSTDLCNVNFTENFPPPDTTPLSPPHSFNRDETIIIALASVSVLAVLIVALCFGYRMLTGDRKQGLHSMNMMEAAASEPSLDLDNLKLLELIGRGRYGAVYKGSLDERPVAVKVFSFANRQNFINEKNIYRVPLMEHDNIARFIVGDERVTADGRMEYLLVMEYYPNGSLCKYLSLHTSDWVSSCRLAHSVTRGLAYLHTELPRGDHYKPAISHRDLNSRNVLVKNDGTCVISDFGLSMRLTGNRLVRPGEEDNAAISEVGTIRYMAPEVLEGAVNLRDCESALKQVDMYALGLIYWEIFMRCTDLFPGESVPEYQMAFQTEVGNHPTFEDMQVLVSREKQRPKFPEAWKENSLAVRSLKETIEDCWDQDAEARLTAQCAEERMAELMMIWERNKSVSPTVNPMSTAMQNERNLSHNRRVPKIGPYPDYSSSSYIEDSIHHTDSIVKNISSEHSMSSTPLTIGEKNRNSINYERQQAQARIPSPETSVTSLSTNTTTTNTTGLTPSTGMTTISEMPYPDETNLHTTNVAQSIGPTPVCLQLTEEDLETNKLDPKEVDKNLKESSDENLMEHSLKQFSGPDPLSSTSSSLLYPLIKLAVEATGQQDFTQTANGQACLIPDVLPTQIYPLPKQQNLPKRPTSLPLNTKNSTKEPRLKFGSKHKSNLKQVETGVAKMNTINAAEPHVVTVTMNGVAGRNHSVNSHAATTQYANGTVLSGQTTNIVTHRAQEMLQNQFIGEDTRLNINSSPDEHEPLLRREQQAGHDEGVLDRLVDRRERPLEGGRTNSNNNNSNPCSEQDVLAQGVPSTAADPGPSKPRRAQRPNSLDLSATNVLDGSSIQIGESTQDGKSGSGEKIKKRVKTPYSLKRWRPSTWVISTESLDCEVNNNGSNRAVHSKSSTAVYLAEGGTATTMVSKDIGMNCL

[3] = target: T2, ALK2/ACVR1 (Homo sapiens, UniProt Q04771); settings: read-out: IC50 ALK2/ACVR1; previously reported; cited from earlier work
T2 sequence (Q04771 21-509): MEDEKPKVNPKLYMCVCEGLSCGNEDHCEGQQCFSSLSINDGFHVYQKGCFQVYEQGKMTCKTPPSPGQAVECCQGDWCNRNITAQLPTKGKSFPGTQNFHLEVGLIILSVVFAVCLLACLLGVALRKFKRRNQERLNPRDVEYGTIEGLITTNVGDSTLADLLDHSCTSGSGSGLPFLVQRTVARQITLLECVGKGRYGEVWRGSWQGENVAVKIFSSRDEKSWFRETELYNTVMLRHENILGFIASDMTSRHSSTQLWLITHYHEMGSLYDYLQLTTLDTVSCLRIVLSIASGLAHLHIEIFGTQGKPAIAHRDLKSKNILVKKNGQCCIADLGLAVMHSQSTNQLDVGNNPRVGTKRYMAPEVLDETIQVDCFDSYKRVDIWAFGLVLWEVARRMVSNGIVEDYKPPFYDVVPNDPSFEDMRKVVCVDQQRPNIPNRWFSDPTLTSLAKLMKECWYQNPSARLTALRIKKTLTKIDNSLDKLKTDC

[4] = LCMS of stored solid sample; format: physicochemical; settings: stored as a solid in a desiccator for 4 months
[5] = Metabolic stability in mouse liver microsomes; format: in vitro ADME
[6] = target: T3, ALK3/BMPR1A (Homo sapiens, UniProt P36894); settings: read-out: IC50 ALK3/BMPR1A; previously reported; cited from earlier work
[7] = tested on: Id1, TAK1, XIAP in H1299 tumors; settings: similar doses; cited from earlier work
[8] = tested on: H1299 lung cancer cells; assay: Cell viability; format: cell-based, human; settings: for cell death, JL5 compared with DMH2: H1299, 2.5 μM, 3 days; for effect on JL5-induced cell death: H1299, pretreated 1 h, then JL5 3 days
[9] = target: T4, ALK6/BMPR1B (Homo sapiens, UniProt O00238); settings: read-out: IC50 ALK6/BMPR1B; previously reported; cited from earlier work
[10] = tested on: Id1, TAK1, XIAP in H1299 tumors; assay: Western blot of BMP downstream targets in H1299 tumor xenografts; format: in vivo, mouse; settings: NSG mice, 4 days
Procedure, shortened: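 Xenografts made by intradermal flank injection of 2 million H1299 cells into NSG mice. At about 4 mm × 4 mm, mice received test compound at 3 or 10 mg/kg twice daily, or DMSO, for four days. Tumor protein (BCA-quantified) run on SDS-PAGE and blotted to nitrocellulose. Probed with anti-Id1, anti-pTAK1 and anti-XIAP (primary overnight at 4 °C), then ECL detection.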

[11] = target: T4, ALK6/BMPR1B; assay: IC50 kinase assay ALK6; format: biochemical; settings: ATP 10 μM
[12] = target: T5, ALK5/TGFβR1 (Homo sapiens, UniProt P36897); settings: read-out: IC50 ALK5/TGFβR1; ATP 10 μM
T5 sequence (P36897 34-503): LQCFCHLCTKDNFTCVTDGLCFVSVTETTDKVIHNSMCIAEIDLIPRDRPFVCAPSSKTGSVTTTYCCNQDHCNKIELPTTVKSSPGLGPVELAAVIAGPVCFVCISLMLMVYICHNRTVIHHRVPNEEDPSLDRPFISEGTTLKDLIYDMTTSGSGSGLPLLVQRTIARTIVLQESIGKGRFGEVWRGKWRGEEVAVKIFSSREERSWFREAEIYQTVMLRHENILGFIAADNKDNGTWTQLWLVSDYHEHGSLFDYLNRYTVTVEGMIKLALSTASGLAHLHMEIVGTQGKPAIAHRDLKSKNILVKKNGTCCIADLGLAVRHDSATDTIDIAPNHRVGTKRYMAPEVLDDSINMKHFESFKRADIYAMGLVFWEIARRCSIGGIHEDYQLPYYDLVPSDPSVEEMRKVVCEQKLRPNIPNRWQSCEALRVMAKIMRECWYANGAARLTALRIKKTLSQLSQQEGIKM

[13] = tested on: A549 cells; assay: Cell growth A549; format: cell-based, human; settings: A549, activating K-Ras mutation
Procedure, shortened: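 A549 cells grown in DMEM with 5% FBS, seeded in six-well plates and exposed to test compound from the following day for the set time. Live and dead cells were counted on a Vi-CELL analyser by trypan blue exclusion, 500 cells per sample.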

[14] = tested on: H1299 cells; assay: Annexin V / 7-AAD staining; format: cell-based, human; settings: H1299, 2.5 μM, 48 h, vs DMSO
Procedure, shortened: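 H1299 cells in six-well plates exposed to DMSO or test compound at 2.5 μM for 48 h. They were then stained with labeled Annexin V and 7-AAD per kit instructions and analysed by flow cytometry. 7-AAD-positive, Annexin V-negative cells counted as necrotic. Experiments run at least 3 times.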

[15] = tested on: caspase-3, PARP in H1299 cells; assay: Western blot of activated caspase-3 and PARP; format: cell-based, human; settings: H1299, 3 days
Procedure, shortened: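 H1299 cells treated with test compound, and total protein quantified by BCA. Lysates separated by SDS-PAGE onto nitrocellulose and blocked at least 2 h. Probed overnight at 4 °C with rabbit monoclonal anti-activated caspase-3 and anti-PARP, with actin or GAPDH as loading control. Secondary antibody 1 h at room temperature, then enhanced chemiluminescence detection.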

[16] = Pharmacokinetics in BALB/c mice; format: in vivo, mouse
[17] = Toxicity studies in NSG mice; format: in vivo
[18] = tested on: H1299 tumors; assay: H1299 tumor xenografts in NSG mice without immune cells; format: in vivo, mouse
[19] = tested on: H1299 cells; assay: TUNEL assay; format: cell-based, human; settings: H1299, 24 h
[20] = tested on: Id1 promoter; assay: Id1-luciferase reporter assay in H1299 cells; format: cell-based, human; settings: H1299 cells stably expressing reporter, 48 h
Procedure, shortened: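 H1299 cells stably carrying an Id-1 promoter–luciferase reporter were exposed to test compound for 48 h. Cells were then lysed and luminescence read on a luminometer. The experiment was run twice.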

[21] = target: T3, ALK3/BMPR1A; assay: IC50 kinase assay ALK3; format: biochemical; settings: ATP 10 μM
[22] = target: T1, BMPR2; assay: IC50 kinase assay BMPR2; format: biochemical
[23] = tested on: H1299 tumors; assay: H1299 tumor xenografts in humanized NSG mice; format: in vivo, mouse
[24] = target: T2, ALK2/ACVR1; assay: IC50 kinase assay ALK2; format: biochemical; settings: ATP 10 μM
[25] = NSG mice, IP 3 mg/kg, 10 mg/kg twice daily for 4 days
[26] = treatment day 21, IHC image analysis

T4 sequence (O00238 14-502): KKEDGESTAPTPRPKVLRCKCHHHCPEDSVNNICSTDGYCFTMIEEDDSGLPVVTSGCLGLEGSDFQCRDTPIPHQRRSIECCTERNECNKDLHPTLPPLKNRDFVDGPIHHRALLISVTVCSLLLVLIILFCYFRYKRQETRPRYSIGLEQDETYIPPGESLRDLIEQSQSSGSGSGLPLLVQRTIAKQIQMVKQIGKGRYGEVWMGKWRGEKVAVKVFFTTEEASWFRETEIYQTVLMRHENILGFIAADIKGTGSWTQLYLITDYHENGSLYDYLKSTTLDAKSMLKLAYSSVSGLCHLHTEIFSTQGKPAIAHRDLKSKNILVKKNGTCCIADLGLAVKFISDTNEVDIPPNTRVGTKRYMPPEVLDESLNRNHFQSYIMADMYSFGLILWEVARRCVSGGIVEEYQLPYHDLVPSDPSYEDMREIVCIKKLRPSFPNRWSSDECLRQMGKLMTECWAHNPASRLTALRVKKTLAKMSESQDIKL
T3 sequence (P36894 24-532): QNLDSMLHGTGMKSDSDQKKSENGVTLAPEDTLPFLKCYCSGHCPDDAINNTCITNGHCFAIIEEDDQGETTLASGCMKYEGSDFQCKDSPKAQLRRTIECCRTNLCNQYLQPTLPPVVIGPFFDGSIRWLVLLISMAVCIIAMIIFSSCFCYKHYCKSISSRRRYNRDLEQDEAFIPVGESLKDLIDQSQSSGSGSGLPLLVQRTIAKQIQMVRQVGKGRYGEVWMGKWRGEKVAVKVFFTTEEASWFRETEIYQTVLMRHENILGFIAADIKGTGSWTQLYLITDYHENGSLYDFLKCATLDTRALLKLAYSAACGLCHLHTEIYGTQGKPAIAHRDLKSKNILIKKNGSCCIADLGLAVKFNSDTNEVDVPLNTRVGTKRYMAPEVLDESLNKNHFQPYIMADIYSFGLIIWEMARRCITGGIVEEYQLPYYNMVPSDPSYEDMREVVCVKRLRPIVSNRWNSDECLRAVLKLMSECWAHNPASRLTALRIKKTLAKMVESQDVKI

## c1ccc2c(-c3cnn4cc(-c5ccc(OCCN6CCOCC6)cc5)cnc34)ccnc2c1 [DMH2]
[1]; i.v.
  AUCinf: 487 ng·h/mL
  AUClast: 485 ng·h/mL
  CL: 68 mL/min/kg
  T1/2: 57 min
  Vss: 0.95 L/kg
[1]; p.o.
  AUCinf: 729 ng·h/mL
  AUClast: 707 ng·h/mL
  C0/Cmax: 684 ng/mL
[1]; stated in discussion
  half-life: 60 min
[2]
  IC50: 7950 nM
[3]
  IC50: 23 nM
[4]
  chemical stability on storage (LCMS): revealed a phenolic byproduct due to morpholine side-chain hydrolysis
[5]
  ClearanceINT: 250 mL/min/kg
[6]
  IC50: 92 nM
[7]
  downregulation of Id1, pTAK1, XIAP in tumor xenografts: did not downregulate Id1, pTAK1, or XIAP
[8]
  cell death, JL5 compared with DMH2: same amount of cell death
[9]
  IC50: 43 nM

## c1ccc2c(-c3cnn4cc(-c5ccc(OCCN6CCCCC6)cc5)cnc34)ccnc2c1 [JL5]
[10]; 3 mg/mL
  expression of Id1 in tumors: feedback increase in the expression of Id1
[10]; 10 mg/kg
  protein expression of Id1, TAK1, XIAP in tumors: decreased protein expression of Id1 and TAK1 but not XIAP
[11]
  IC50 ALK6/BMPR1B: single digit nanomolar
[11]; read-out: IC50 ALK6/BMPR1B
  IC50: 2 nM
[12]
  IC50: 440 nM
[13]
  growth of A549 cells: suppressed growth
[14]
  percentage of cells in late apoptosis / necrosis (Annexin V, 7-AAD): significant increase in the percentage of cells in late stages of apoptosis as well as necrosis
[15]
  activation of caspase-3 and cleavage of PARP: induced the activation of caspase-3 and cleavage of PARP
[16]; i.v., 2 mg/kg
  AUCinf: 381 ng·h/mL
  AUClast: 349 ng·h/mL
  C0/Cmax: 568 ng/mL
  CL: 194 mL/min/kg
  T1/2: 34.2 min
  Vss: 8.78 L/kg
[16]; p.o.
  AUCinf: 1,645 hr×ng/mL
  AUClast: 1,605 hr×ng/mL
  C0/Cmax: 1,282 ng/mL
[17]; 21-day studies, 10 mg/kg intraperitoneal twice daily
  signs of toxicity (anorexia, lethargy, loss of weight): no signs of toxicity
[17]; [25]
  blood chemistry screen vs DMSO: no significant difference
  histological examination of livers, lungs, kidneys: did not reveal any evidence of toxicity
  systemic toxicity (loss of appetite, anorexia, lethargy): no evidence of systemic toxicity
[5]
  ClearanceINT: 129 mL/min/kg
  intrinsic clearance lower than that of DMH2: 48%
[18]; 10 mg/mL, from treatment day 5 to day 14
  regression in tumor size: ~ 35%
[18]; after 21 days of treatment
  tumor cell death or proliferation (H&E, Ki67): No significant differences
[19]
  DNA double-stranded breaks (TUNEL): induces DNA double-stranded breaks
[20]
  expression of the Id1-luciferase reporter: dose-related decrease
[21]
  IC50 ALK3/BMPR1A: single digit nanomolar
[21]; read-out: IC50 ALK3/BMPR1A
  IC50: < 5 nM
[22]; read-out: IC50 BMPR2, ATP 10 μM
  IC50: 8510 nM
[22]; read-out: IC50 for the BMP type II receptor BMPR2
  IC50: ~8000 nM
[23]; 10 mg/kg twice daily, 13 days
  size and weight of tumors vs vehicle control: significant difference in the size and weight
[23]; 10 mg/kg twice daily, from treatment day 7 to day 12
  regression in tumor size: ~ 35%
[23]; 13 days, H&E image analysis
  necrotic cells compared to control tumors: twice the number of necrotic cells
[23]; 21 days
  cell death by H&E staining: no noteworthy histomorphological differences
  proliferation of tumor cells (Ki67): significant reduction in proliferation
[23]; [26]
  increase in CD3+ cells within tumor vs DMSO control: 67%
  increase in CD4+ cells within tumor vs DMSO control: 80%
[8]
  cell death, JL5 compared with DMH2: same amount of cell death
[8]; H1299, 7 days
  dead and live cells vs DMSO control: majority of the H1299 cells treated with JL5 were dead
[24]
  IC50 ALK2/ACVR1: single digit nanomolar
[24]; read-out: IC50 ALK2/ACVR1
  IC50: 1 nM

## COC(=O)C[C@H](NC(=O)[C@H](C)NC(=O)[C@@H](NC(=O)OCc1ccccc1)C(C)C)C(=O)CF [Z-VAD-FMK] (Cbz-Val-Ala-Asp(OMe)-CH2F)
[8]
  effect on JL5-induced cell death: partially inhibited

## CN1C(=O)C(Cc2c[nH]c3ccccc23)NC1=S (stereo not shown) [necrostatin-1]
[8]
  effect on JL5-induced cell death: had no effect
